In PubChem BioAssay:
Records with an inconclusive call do not appear.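 The calls were made as follows, unless noted: active = RAM network inhibition above 8.4% in each of two replicates, 3 SD over the compound average; inconclusive = above 8.4% inhibition in only one replicate; inactive = 8.4% inhibition or less in each replicate.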

Experiments:
[1] = S. cerevisiae growth inhibition in permissive medium (OD615), pilot counter-assay for S. cerevisiae lifespan shortening project, permissive growth control (AID 705;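 active = growth inhibition above 25% in both replicates, a cutoff set 3 SD above the mean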); conditions: OD615, 24 h, at 10 µM, active compounds read high
How it was run: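 Material: engineered DeaD yeast; Compound: one dose 10 µM, DMSO 0.25% final; Detection: absorbance (optical density) at 615 nm; Buffer or medium: permissive raffinose/galactose medium; Timing: 24 h exposure, 30 °C.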

[2] = S. cerevisiae growth inhibition in restrictive medium, OD615, pilot screen, restrictive growth control, yeast lifespan reduction project (AID 706;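 active = growth inhibition above a set limit, 3 SD over mean compound inhibition, in both replicates, cut at about 43% in these data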;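 also: modified DeaD lifespan yeast strain shifted to restrictive glucose medium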); conditions: OD615, 48 h, at 10 µM, active compounds read high
How it was run: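 Buffer or medium: restrictive glucose medium (CSMM-D); test system: modified S. cerevisiae; doses: single dose of 10 µM compound final, 0.25% DMSO; schedule: 48 h compound exposure at 30 °C; detection: absorbance (optical density) measured at 615 nm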

[3] = doxorubicin toxicity protection in MRP-1 cells – H69AR cells, CellTiter-Glo, duplicate, MRP-1 activator project, pilot screen (AID 807;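 active = viability increase at or above a cutoff of the median across tested compounds plus 3 SD, cut at about 8.5% in these data, passing the limit was not always enough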;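 also: compound pretreatment 18-22 h then 72 h combined with doxorubicin; 0% = doxorubicin alone and 100% = vehicle without doxorubicin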); conditions: H69AR viability with doxorubicin, CellTiter-Glo luminescence; at 10 µM; active compounds read high
[4] = viability of HCT116 without oncogenic beta-catenin – human colon tumor cells, pilot screen (AID 823;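 active = cell viability at or below a set limit in both duplicate runs, the limit being the all-compound median minus 4 SD, cut at about 23% in these data, passing the limit was not always enough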;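 also: 0% = wells killed by 20 µM Hyamine and 100% = untreated DMSO cell wells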); conditions: HCT116 beta-catenin knockout viability, CellTiter-Glo, 60 h; at 10 µM; active compounds read low
[5] = viability of PTEN-null HCT116 cells – cell-based, HCT116 clonal line, CellTiter-Glo, pilot screen (AID 824;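 active = viability at or below 27.92% in each of two runs, the all-compound median minus 4 SD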;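 also: 0% = 20 µM Hyamine control and 100% = vehicle cell control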); conditions: HCT116 PTEN-deleted viability, 60 h, at 10 µM, active compounds read low
[6] = RAM pathway blockade in budding yeast – dse1pr::URA3 reporter, 5-FOA selection, pilot screen (AID 869;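 active = inhibition over a set limit, the all-compound mean plus 3 SD, in both replicate runs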;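 also: 0% = DMSO wells with no growth and 100% = 10 µM 1-NA-PP1 with full growth; RAM network block rescues cells from 5-FOA so hits raise OD615 growth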); conditions: S. cerevisiae dse1pr::URA3 5-FOA growth, OD615, 2 d; at 10 µM; active compounds read high; strain carries analog-sensitive mutant Cbk1 kinase
[7] = RAM signaling pathway blockade in yeast – S. cerevisiae, Pdr1DBD-CYC8 efflux-inhibited sensitized strain, primary screen (AID 1298);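 also: 0% = DMSO untreated cells without growth and 100% = 10 µM 1-NA-PP1 full growth; higher means more yeast growth rescued from 5-FOA killing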; conditions: S. cerevisiae cbk1-as DSE1-URA3 strain, 5-FOA growth OD615, 2 d; at 50 µM; active compounds read high

CCCCCOC(=O)C1=C(C)NC(=O)NC1c1ccccc1OCC (stereo not drawn)
inactive: growth inhibition [1] -2.38% | growth inhibition [2] 11.9% | viability increase [3] -0.2% | viability [4] 69.8% | viability [5] 69.7% | inhibition [6] 0.45% | RAM network inhibition [7] 1.97%

O=C(CC1Sc2ccccc2NC1=O)Nc1cccc(C(=O)O)c1 (stereo not drawn)
inactive: growth inhibition [1] 0.01% | growth inhibition [2] 8.77% | viability increase [3] -0.43% | viability [4] 101% | viability [5] 87% | inhibition [6] 1.14% | RAM network inhibition [7] 4.51%

Nc1ccc(-c2nc3ccc(N)cc3o2)cc1
inactive: growth inhibition [1] 0.07% | growth inhibition [2] 7.21% | viability increase [3] -1.18% | viability [4] 100% | viability [5] 86.8% | inhibition [6] 3.98% | RAM network inhibition [7] 6.51%

Cn1c(C(=O)NCCc2c[nH]c3ccccc23)cc2sccc21
inactive: growth inhibition [1] -2.17% | growth inhibition [2] 12.7% | viability increase [3] -4.58% | viability [4] 95% | viability [5] 88% | inhibition [6] 1.56% | RAM network inhibition [7] 2%

CCOc1ccc(/C=C\C(C)=N\O)cc1
inactive: growth inhibition [1] -0.67% | growth inhibition [2] 0.775% | viability increase [3] -2.74% | viability [4] 90.3% | viability [5] 96.3% | inhibition [6] 0.065% | RAM network inhibition [7] 2.82%

CCCC(=O)NCCc1cc2ccc(C)c(C)c2[nH]c1=O
inactive: growth inhibition [1] -13% | growth inhibition [2] -25.4% | viability increase [3] -1.61% | viability [4] 103% | viability [5] 97.6% | inhibition [6] 1.91% | RAM network inhibition [7] 4%

CCC(Sc1nc(=O)cc(N)n1CCc1ccccc1)C(=O)Nc1cc(C)on1 (stereo not drawn)
inactive: growth inhibition [1] -3.68% | growth inhibition [2] -7.75% | viability increase [3] -1.78% | viability [4] 104% | viability [5] 95.7% | inhibition [6] 1.33% | RAM network inhibition [7] 6.71%

Cn1c(CSc2nc3ccccc3s2)n[nH]c1=S
inactive: growth inhibition [1] -6.41% | growth inhibition [2] 1.9% | viability increase [3] -3.16% | viability [4] 96.9% | viability [5] 94.6% | inhibition [6] 0.23% | RAM network inhibition [7] 0.95%

CCOc1ccc(N(CC(=O)N2CC=C(c3ccccc3)CC2)S(=O)(=O)c2c(C)noc2C)cc1
inactive: growth inhibition [1] -3.46% | growth inhibition [2] -23.9% | viability increase [3] -3.95% | viability [4] 71.1% | viability [5] 64.9% | inhibition [6] 1.11% | RAM network inhibition [7] 0.32%

O=C(Cn1cnc2ccccc2c1=O)N(Cc1ccco1)c1ccc(O)cc1
inactive: growth inhibition [1] -4.45% | growth inhibition [2] -19.6% | viability increase [3] -1.76% | viability [4] 92% | viability [5] 89.8% | inhibition [6] 0.94% | RAM network inhibition [7] -0.26%

CCCNC(=O)C1CC(=O)N(c2ccc(OCC(=O)Nc3cccc(C)c3C)cc2)C1 (stereo not drawn)
inactive: growth inhibition [1] -13.4% | growth inhibition [2] -14.8% | viability increase [3] -1.99% | viability [4] 106% | viability [5] 97.7% | inhibition [6] 2.35% | RAM network inhibition [7] 1.01%

CCCC1(C(=O)O)NC(c2cccc(OC)c2O)C2C(=O)N(c3ccccc3)C(=O)C21 (stereo not drawn)
inactive: growth inhibition [1] -0.085% | growth inhibition [2] -4.29% | viability increase [3] -0.36% | viability [4] 96.4% | viability [5] 97.4% | inhibition [6] 0.49% | RAM network inhibition [7] -0.78%

c1ccc2c(c1)ncc1cccn12
inactive: growth inhibition [1] -16.6% | growth inhibition [2] -12.8% | viability increase [3] -5.24% | viability [4] 104% | viability [5] 89% | inhibition [6] 2.58% | RAM network inhibition [7] 5.07%

CC(C)CCNC(=O)c1ccc2c(c1)N(Cc1ccccc1)C(=O)CS2=O (stereo not drawn)
inactive: growth inhibition [1] -0.755% | growth inhibition [2] 4.24% | viability increase [3] 1.95% | viability [4] 104% | viability [5] 94% | inhibition [6] 0.275% | RAM network inhibition [7] 1.41%

Nc1ccc(Nc2ccccc2)c(Cl)c1
inactive: growth inhibition [1] -1.62% | growth inhibition [2] 19% | viability increase [3] -7.58% | viability [4] 94.7% | viability [5] 97.8% | inhibition [6] 2.79% | RAM network inhibition [7] 4.55%

CCN(CC)C(=O)Nc1cnc2ccccc2c1
inactive: growth inhibition [1] -17.2% | growth inhibition [2] -8.12% | viability increase [3] -2.72% | viability [4] 93.5% | viability [5] 96.4% | inhibition [6] 0.115% | RAM network inhibition [7] 5.38%

O=C(COc1ccccc1)N1CCN(S(=O)(=O)c2cccs2)CC1
inactive: growth inhibition [1] -4.47% | growth inhibition [2] -11% | viability increase [3] -0.82% | viability [4] 94% | viability [5] 85.3% | inhibition [6] 0.6% | RAM network inhibition [7] 7.83%

COc1ccc(C(=O)Nc2cccnc2)cc1S(=O)(=O)N1CCOCC1
inactive: growth inhibition [1] -8.01% | growth inhibition [2] -10.6% | viability increase [3] -0.17% | viability [4] 103% | viability [5] 99.1% | inhibition [6] 0.84% | RAM network inhibition [7] 0.46%

O=C(COc1ccccc1Br)NCc1ccco1
inactive: growth inhibition [1] 2.92% | growth inhibition [2] 8.48% | viability increase [3] -3.54% | viability [4] 97% | viability [5] 102% | inhibition [6] 1.51% | RAM network inhibition [7] 3.3%
